Experimental data pooled from the literature.
Lines come from different studies, so protocols differ.
Target: Vascular endothelial growth factor receptor 1 (FLT1, Homo sapiens, UniProt P17948)
Residues used in one study (P17948 784-1338, limits assumed): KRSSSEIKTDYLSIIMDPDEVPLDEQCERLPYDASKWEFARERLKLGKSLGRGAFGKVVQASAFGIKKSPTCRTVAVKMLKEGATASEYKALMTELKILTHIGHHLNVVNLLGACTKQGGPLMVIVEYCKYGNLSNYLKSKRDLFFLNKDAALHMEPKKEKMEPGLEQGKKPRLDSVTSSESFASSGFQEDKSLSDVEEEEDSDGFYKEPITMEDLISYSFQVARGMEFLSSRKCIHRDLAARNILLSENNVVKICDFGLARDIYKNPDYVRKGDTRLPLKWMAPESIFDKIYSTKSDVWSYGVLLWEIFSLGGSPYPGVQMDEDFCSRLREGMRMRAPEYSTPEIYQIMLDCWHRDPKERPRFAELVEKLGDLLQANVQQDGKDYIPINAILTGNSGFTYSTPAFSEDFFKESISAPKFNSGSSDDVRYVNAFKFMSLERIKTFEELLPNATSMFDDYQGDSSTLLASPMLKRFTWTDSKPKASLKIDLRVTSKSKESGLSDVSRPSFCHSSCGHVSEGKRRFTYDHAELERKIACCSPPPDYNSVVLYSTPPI

`CNC(=O)c1cc(Oc2ccc(NC(=O)Nc3ccc(Cl)c(C(F)(F)F)c3)cc2)ccn1` has a remaining signal of 50.5% (cell-free assay; 0.5 µM).
With `COc1cc2ncnc(Nc3ccc(Oc4ccccc4)cc3C)c2cc1OC` the inhibition was -2% (enzyme activity, inhibitor; 1 µM).
For `Nc1nc(Nc2ccccc2)sc1C(=O)c1c(F)cccc1F`, the remaining activity was 17% (enzyme activity, inhibitor; 10 µM).
The remaining activity of `O=C(Nc1cnn(-c2csc(C(=O)NC3COC3)c2)c1)Nc1c(F)cccc1Cl` is reported as 86.1% (enzyme activity, inhibitor; 5 µM).
`CO[C@@H](C)c1c(Nc2ccc([C@@H](N(C)C(=O)C3CCS(=O)(=O)CC3)C(F)(F)F)cc2)cnc2cc(Cl)nn12` gave a remaining binding of 85% (cell-free assay, competition with immobilised ligand; 1 µM).
`CNCc1ccc(-c2cc(-c3nc(-c4ccc(S(=O)(=O)C(C)C)cc4)cnc3N)on2)cc1` gave an inhibition of 50% (enzyme activity, inhibitor; 0.4 µM).
For `CCCOc1ccc([C@@H]2[C@@H](C(=O)O)[C@H](c3ccc4c(c3)OCO4)CN2CC(=O)Nc2c(CC)cccc2CC)cc1`, the remaining binding was 94% (cell-free assay, competition with immobilised ligand; 1 µM).
The inhibition of `CCN(CC)CCNC(=O)c1c(C)[nH]c(/C=C2\C(=O)Nc3ccc(F)cc32)c1C` is reported as 102% (enzyme activity, inhibitor; 10 µM).
For `CC(C)(O)[C@H]1CC[C@H](Nc2ccc3ncc(-c4cccc(C(F)(F)F)c4)n3n2)CC1`, the remaining activity was 92.5% (enzyme activity, inhibitor; 1 µM).
`CC/C(=N\NC(=O)NCc1cccc(O)c1)c1ccc(O)c(C)c1O` has an inhibition of 2.5% (enzyme activity, inhibitor; 0.1 µM).
With `CS(=O)(=O)NCC[C@H](NC(=O)c1cncc2c1cnn2-c1ccc(F)cc1)c1ccnc(S(C)(=O)=O)c1` the remaining binding was 90% (cell-free assay, competition with immobilised ligand; 1 µM).
`COc1cc(Nc2cnc(C#N)c(O[C@H](C)CN(C)C)n2)ncc1-c1cnn(C)c1` gave a remaining activity of 90% (enzyme activity, inhibitor, radiometric; 1 µM).
With `N#CCCc1ccc2c(c1)-c1[nH]c3ccc([N+](=O)[O-])cc3c1CC(=O)N2` the remaining signal was 99.7% (cell-free assay; 0.5 µM).
For `COc1cc(Cl)c(C(=O)N[C@@H](CN[C@H]2CC[C@@H](N)CC2)Cc2ccc(C#N)cc2)cc1-c1ccc(CN[C@H](C)c2ccc(C)cc2)o1`, the remaining activity was 102% (enzyme activity, inhibitor; 1 µM).
`O=C(O)[C@@H]1[C@@H](Cn2nnc3ccccc3c2=O)CC[C@H]1C(=O)c1ccc(OCCC2CCOCC2)cc1` gave a remaining binding of 100% (cell-free assay, competition with immobilised ligand; 1 µM).
With `COc1cc(/C=C/C(=O)CC(=O)/C=C/c2ccc(O)c(OC)c2)ccc1O` the activity vs control was 67% (enzyme activity, inhibitor; 1 µM).
`O=C(N[C@H]1CCCCC/C=C\C2C[C@@]2(C(=O)O)NC(=O)[C@@H]2C[C@@H](Oc3ccncc3)CN2C1=O)OC1CCCC1` (some centres unmarked) has a remaining binding of 100% (cell-free assay, competition with immobilised ligand; 1 µM).
`CC(C)(C)c1nc(-c2cccc(NS(=O)(=O)c3c(F)cccc3F)c2F)c(-c2ccnc(N)n2)s1` has a remaining activity of 84% (enzyme activity, inhibitor, radiometric; 1 µM).
`COc1cc(-c2cn(C3CCc4c(F)cccc4N(CC(F)(F)F)C3=O)nn2)ccc1-n1cnc(C)c1` (centres unmarked) has a remaining binding of 97% (cell-free assay, competition with immobilised ligand; 1 µM).
`Cc1cc(NC(=O)c2cccc3cc(-c4cccc5[nH]nc(N)c45)ccc23)ccc1F` has an activity vs control of 2% (enzyme activity, inhibitor; 0.1 µM).
The inhibition of `Cc1ccc(Nc2nccc(N(C)c3ccc4c(C)n(C)nc4c3)n2)cc1S(N)(=O)=O` is reported as 102% (enzyme activity, inhibitor; 10 µM).
`COc1cc2nccc(Oc3ccc(NC(=O)c4c5n(n(-c6ccc(F)cc6)c4=O)CCCC5)cc3)c2cc1OC` has an inhibition of 23% (enzyme activity, inhibitor; 0.1 µM).
With `Cc1cnc(NC2CCOCC2)nc1-n1cnc(C(=O)NC(CN)c2cc(F)cc(Cl)c2)c1` (centres unmarked) the remaining activity was 92% (enzyme activity, inhibitor, radiometric; 1 µM).
With `Cc1ccc(NC(=O)c2ccc(CN3CCN(C)CC3)cc2)cc1Nc1nc(-c2cccnc2)cs1` the remaining signal was 96.4% (cell-free assay; 0.5 µM).
The remaining binding of `COCCOc1nc(-c2ccc(Cl)nc2)nc2c1CN(C(=O)c1ncn3ccccc13)CC2` is reported as 87% (cell-free assay, competition with immobilised ligand; 0.1 µM).
`Cc1ccc(NC(=O)c2ccc(C)c(C(F)(F)F)c2)cc1C#Cc1nn(C2CCC(O)CC2)c2ncnc(N)c12` (centres unmarked) has a remaining signal of 3% (cell-free assay; 10 µM).
The remaining activity of `O=C(Nc1cnn(-c2csc(C(=O)NC3COC3)c2)c1)Nc1ccccc1Cl` is reported as 101% (enzyme activity, inhibitor; 5 µM).
`O=S(=O)(NC1CCC(c2cc(F)ccc2F)(S(=O)(=O)c2ccc(Cl)cc2)CC1)C(F)(F)F` (centres unmarked) gave a remaining binding of 86% (cell-free assay, competition with immobilised ligand; 1 µM).
`Cc1ccc(C(=O)Nc2ccc(CN3CCN(C)CC3)c(C(F)(F)F)c2)cc1C#Cc1cnc2cccnn12` gave a remaining signal of 33% (cell-free assay; 23.5 nM).
